Measurements published in ChEMBL document CHEMBL1154279, “Cytotoxic compounds from the stems of Cinnamomum tenuifolium” (J Nat Prod, 2009).
Active and inactive are the calls of the source. The calls are words filed in the database; no cut-off is given here.

What was measured:
DU-145 [1] = test: Cell cycle arrest in human DU145 cells assessed as accumulation of cells at S phase at 1 uM after 72 hrs using propidium iodide stain by flow cytometry; assay type: functional
Outline: (§1)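 DU145 cells treated with 1, 5, 10 or 100 µM for 24 or 72 h; vehicle 1% DMSO in water. Adherent and floating cells pooled, fixed in PBS-MeOH (1:2) at 4 °C for at least 18 h, then stained 30 min at room temperature in the dark with propidium iodide 50 µg/mL plus RNase A 50 µg/mL. Flow cytometry, excitation 488 nm, emission above 580 nm, doublets gated out. Sub-G1 region taken as DNA damage; at least three runs.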

DU-145 [2] = test: Cell cycle arrest in human DU145 cells assessed as accumulation of cells at G1 phase at 1 uM after 72 hrs using propidium iodide stain by flow cytometry; assay type: functional; outline: as §1
DU-145 [3] = test: Cell cycle arrest in human DU145 cells assessed as accumulation of cells at sub-G1 phase at 1 uM after 72 hrs using propidium iodide stain by flow cytometry; assay type: functional; outline: as §1
DU-145 [4] = test: Induction of apoptosis in human DU145 cells assessed as formation of granulation of nucleus after 24 hrs by Hoechst 33342 stainig; assay type: functional, cell-based
Outline: (§2)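 DU145 cells exposed to 1 and 100 µM for 24 h, vehicle 1% DMSO. Fixed in 3.7% paraformaldehyde, stained with Hoechst 33342 (5 µg/mL) at 37 °C for 1 h and examined by fluorescence microscopy. Cells with reduced nuclear size, chromatin condensation or nuclear fragmentation scored as apoptotic.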

DU-145 [5] = test: Cytotoxicity against human DU145 cells after 72 hrs by XTT assay; assay type: functional, cell-based; details: DU-145, 24 h, in the assay text read “after 24 hrs” for “after 72 hrs”
LNCaP = test: Cytotoxicity against human LNCAP cells after 72 hrs by XTT assay; assay type: functional, cell-based; details: 24 h, in the assay text read “after 24 hrs” for “after 72 hrs”
Outline: (§3)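 Prostate cancer cells in RPMI-1640 with 10% FBS, 37 °C, 5% CO2, grown to 70–80% confluence and treated at 0.1–100 µM for 24, 48 and 72 h. XTT labeling for 4 h at 37 °C, absorbance 450 nm (reference 650 nm) against control wells. IC50 derived from the mean of eight wells; taxol and cisplatin served as positive controls.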

DU-145 [6] = test: Reduction of mitochondrial membrane potential in human DU145 cells using rhodamine 123 staining by spectrophotofluorimeter; assay type: functional, cell-based
Outline: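 DU145 cells incubated 6, 12, 18 or 24 h with or without 10 and 100 µM, then given 10 µM rhodamine 123 in serum-free medium for 15 min at 37 °C. Collected cells read within 15 min by spectrofluorimeter (ex 495, em 520 nm); three experiments.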

DU-145 [7] = test: Increase in the ratio of cytochrome C concentration from cytosol to mitochondria in human DU145 cells at 100 uM after 24 hrs by ELISA; assay type: functional, cell-based
Outline: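 DU145 cells given 100 µM or DMSO vehicle for 6–24 h at 37 °C. Cytosolic fraction released with digitonin buffer on ice for 5 min; mitochondrial fraction taken by Triton/deoxycholate/SDS lysis and a 10000g spin. Cytochrome c in each fraction measured by ELISA and expressed as a cytosol/mitochondria ratio; three experiments, ANOVA with Dunnett's test.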

DU-145 [8] = test: Induction of apoptosis in human DU145 cells assessed as caspase3 activation at 10 uM by ELISA; assay type: functional, cell-based
Outline: (§4)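 DU145 cells treated with 10 µM for 1, 3, 6, 12 and 24 h and lysed. Lysate (60 µg) incubated with Ac-DEVD-pNA or Ac-LEHD-pNA in PIPES buffer pH 7.2 at 37 °C for 1 h in the dark. pNA release read at 405 nm and expressed as percent change against untreated control.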

DU-145 [9] = test: Induction of apoptosis in human DU145 cells assessed as caspase9 activation after 24 hrs by ELISA; assay type: functional, cell-based; details: TDE = time-dependent effect; outline: as §4
DU-145 [10] = test: Antiproliferative activity in human DU145 cells at 10 uM after 24 hrs by XTT assay in the presence of Ac-DEVD-CMK; assay type: functional, cell-based
Outline: (§5)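 DU145 cells pretreated 60 min with 50 µM Ac-DEVD-CMK or 50 µM Ac-LEHD-CMK, then exposed to 10 µM compound for 24 h (vehicle 1% DMSO in water). Proliferation read by XTT: labeling mixture added for 4 h at 37 °C, OD 450 nm (reference 650 nm) versus control wells; mean ± SE of three experiments.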

DU-145 [11] = test: Antiproliferative activity in human DU145 cells at 10 uM after 24 hrs by XTT assay in the presence of Ac-LEHD-CMK; assay type: functional, cell-based; outline: as §5
DU-145 [12] = test: Induction of apoptosis in human DU145 cells assessed as PARP activation at 100 uM by ELISA; assay type: functional, cell-based
DU-145 [13] = test: Increase of intracellular hydrogen peroxide and or peroxide in human DU145 cells at 50 uM after 24 hrs by DCFH-DA assay relative to control; assay type: functional
Outline: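 DU145 cells (1 × 10^4 per well) treated with 1, 10 or 50 µM for 6–24 h, then loaded with 10 µM DCFH-DA in serum-free medium for 30 min at 37 °C in the dark. DCF fluorescence read by spectrofluorimeter (ex 495, em 530 nm) within 15 min; five experiments.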

DU-145 [14] = test: Induction of apoptosis in human DU145 cells assessed as increase in intracellular ROS level at 10 uM by DCHF-DA assay; assay type: functional, cell-based
DU-145 [15] = test: Cell cycle arrest in human DU145 cells assessed as accumulation of cells at sub-G1 phase after 24 hrs using propidium iodide stain by flow cytometry; assay type: functional, cell-based; outline: as §1
DU-145 [16] = test: Induction of apoptosis in human DU145 cells assessed as caspase9 activation by ELISA; assay type: functional, cell-based; details: TDE = time-dependent effect; outline: as §4
DU-145 [17] = test: Induction of apoptosis in human DU145 cells assessed as change in cellular morphology after 24 hrs by Hoechst 33342 stainig; assay type: functional, cell-based; outline: as §2
DU-145 [18] = test: Cytotoxicity against human DU145 cells at 100 uM after 72 hrs by XTT assay; assay type: functional, cell-based; outline: as §3
DU-145 [19] = test: Cytotoxicity against human DU145 cells at 100 uM after 72 hrs by Trypan blue dye exclusion test; assay type: functional, cell-based
Outline: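 DU145 cells (1 × 10^5 per 60 mm dish) treated the following day with 1–100 µM for 24, 48 and 72 h. Cells harvested, washed twice with PBS and stained with trypan blue; unstained viable cells counted by microscope with a hemocytometer. Mean ± SE.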

DU-145 [20] = test: Cell cycle arrest in human DU145 cells assessed as accumulation of cells at sub-G1 phase at 1 uM after 24 hrs using propidium iodide stain by flow cytometry; assay type: functional; outline: as §1
DU-145 [21] = test: Cell cycle arrest in human DU145 cells assessed as accumulation of cells at G1 phase at 1 uM after 24 hrs using propidium iodide stain by flow cytometry; assay type: functional; outline: as §1
DU-145 [22] = test: Cell cycle arrest in human DU145 cells assessed as accumulation of cells at S phase at 1 uM after 24 hrs using propidium iodide stain by flow cytometry; assay type: functional; outline: as §1

How did the Activity (DU-145 [1]) turn out when `CCCCCCCCCCCCCCCCCCCCCCCC/C=C(/C(=O)OC)[C@@H](O)C(C)=O` [SECOTENUIFOLIDE A] was run?
Its Activity is 2.88%.

And the Activity (DU-145 [2])?
The Activity was 53.11%.

What about the Activity (DU-145 [3]) of the same compound?
The Activity was 9.75%.

What about the Activity (DU-145 [4]) of the same compound?
The Activity was “Active”.

What about the EC50 (DU-145 [5]) of the same compound?
Its EC50 is less than 7 µM.

And the IC50 (DU-145 [5])?
The IC50 was 5.2 µM.

And the EC50 (LNCaP)?
The EC50 was less than 7 µM.

And the IC50 (LNCaP)?
Its IC50 is 6.76 µM.

And the Activity (DU-145 [6])?
The Activity was “Active”.

And the Activity (DU-145 [7])?
The Activity was “Active”.

What about the Activity (DU-145 [8]) of the same compound?
Its Activity is “Active”.

And the Activity (DU-145 [9])?
The Activity was “tde”.

What about the Activity (DU-145 [10]) of the same compound?
The Activity was “inactive”.

And the Activity (DU-145 [11])?
The Activity was “inactive”.

What about the Activity (DU-145 [12]) of the same compound?
The Activity was “Active”.

What about the “fold change (FC)” value (DU-145 [13]) of the same compound?
The value was 2.5.

What about the Activity (DU-145 [14]) of the same compound?
The Activity was “Active”.

What about the Activity (DU-145 [15]) of the same compound?
Its Activity is “Dose-dependent effect”.

What about the Activity (DU-145 [16]) of the same compound?
The Activity was “tde”.

What about the Activity (DU-145 [17]) of the same compound?
The Activity was “Active”.

And the Activity (DU-145 [18])?
The Activity was “Active”.

What about the Activity (DU-145 [19]) of the same compound?
Its Activity is “Active”.

What about the Activity (DU-145 [20]) of the same compound?
The Activity was 6.56%.

What about the Activity (DU-145 [21]) of the same compound?
Its Activity is 44.45%.

What about the Activity (DU-145 [22]) of the same compound?
Its Activity is 3.31%.
